An excerpt weighted towards active compounds, which were near 11% of everything screened.
Diaphorase act: counter-screen for diaphorase-based assays: diaphorase activators and chemical reducers | Diaphorase/resazurin coupled assay, resorufin fluorescence, 16 min; hits give high values; 1 = vehicle wells, 0 = NADH-free wells | activation factor at 20 µM | 190,000 compounds, 0.005% hits;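 active = diaphorase activity raised at least twofold by the compound at 20 µM; inactive = activation factor below 2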
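Material: Purified diaphorase enzyme from Clostridium kluyveri | Buffer or medium: 50 mM HEPES pH 7.4 with 4.542 mM MgCl2, 0.005% Tween 20 | Times: 16 min enzyme reaction, ambient temperature | Signal: Red resorufin fluorescence at 544/590 nm excitation/emission | Measure: Increased resorufin signal from activators or reducing compounds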
WT yeast gro inh: growth inhibition of WT yeast, mitochondrial fusion screen; mitochondrial fusion phenotypic screen, WT strain; inhibition, % at 10 µM; 190,000 compounds, 2.1% hits; in the data active = inhibition above about 58%; tested in S. cerevisiae
G6PDH counter: inhibits Leuconostoc G6PDH, flagging false hits in G6PDH-based assays. AID 1020. Purified L. mesenteroides G6PDH, diaphorase/resazurin coupled fluorescence, 45 min. inhibition, % at 5 µM. 200,000 compounds, 0.12% hits
Diaph inh CS: counter-screen for diaphorase-based assays: diaphorase inhibitors and chemical oxidizers; diaphorase resazurin-to-resorufin fluorescence, NADH, 16 min; bacterial (C. kluyveri) enzyme, not human; inhibition, % at 20 µM; AID 1217; 190,000 compounds, 0.69% hits;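 active = primary screen inhibition at 20 µM above a set limit, cut at about 50% in these data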;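 note: plate controls were DMSO with full reaction for no effect and wells lacking NADH for full effect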
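System: Diaphorase enzyme from Clostridium kluyveri | Amount: Enzyme working solution with 0.14 U/mL diaphorase | Benchmarks: No-NADH positive control and DMSO neutral control | Signal: Fluorescence of resorufin formed from resazurin, Ex 544/Em 590 nm | Schedule: 16-min room-temperature incubation before reading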
L major viab: inhibitors of Leishmania major promastigote growth; Leishmania major promastigotes, resazurin fluorescence viability; AID 1063; 200,000 compounds, 9% hits; inhibition, % at 10 µM;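 note: promastigotes grown with compound for 44 hours at 28 °C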
* marks the source's active call; other numbers are inactive results; . = not tested or not shown. Cut-off read from the data, not from the text of the source, unless noted: active = inhibition above about 50%; inactive = the rest.

SMILES	Diaphorase act	WT yeast gro inh	G6PDH counter	Diaph inh CS	L major viab
COc1cc(CNCc2cccs2)ccc1OCC(=O)NC(C)(C)C	1	-0.7	4.6	-0.6	89.1*
CCOC(=O)Cn1cc(/C=N/N2C(=O)C3C4C=CC(C4)C3C2=O)c2ccccc21 (centres undefined)	1.1	-13.0	8.8	-10.2	1.4
CNC(=S)Nc1cc(C)ccc1OC(F)F	0.8	0.7	6.1	24.5	2.9
CCCCn1c(-c2csc(CC)c2)n[nH]c1=S	0.9	67.2*	5.2	14.2	-4.4
Fc1cccc(NC(=S)NCc2ccccn2)c1	0.9	15.8	16.2	13.4	62.5*
CC1CC(C)CN(CCOc2cccc(Cl)c2Cl)C1 (centres undefined)	0.9	44.1	2.7	7.2	90.7*
CCOc1ccc(C(C)NC(=O)c2cccc(F)c2)cc1 (centres undefined)	0.9	-8.2	2.1	11.1	-1.8
CCC(C)(C)n1nnnc1C(c1cccc(C#N)c1)N1CCN(c2cccc(C)c2C)CC1 (centres undefined)	0.8	2.5	4.5	23.0	76.4*
O=C(Nc1ccccc1)ON=C1CCCC1	0.9	6.5	10.4	13.2	5.0
O=C(O)c1ccccc1NS(=O)(=O)c1ccc(NNC(=S)Nc2ccc(OC(F)F)cc2)c([N+](=O)[O-])c1	0.3	18.3	6.9	67.3*	-17.1
Cc1c(Cl)cccc1N=c1c([N+](=O)[O-])nn(-c2ccccc2)n1O	0.9	14.9	3.2	7.5	10.0
CCOC(=O)C1=C(N)Oc2ccc3ccccc3c2C1c1cccnc1 (centres undefined)	0.8	5.5	5.8	19.6	98.4*
CCOc1cc(CNCCO)cc(Br)c1OCc1ccc(Cl)cc1	1.1	11.0	6.6	-5.4	100.6*
C=CCc1cc(Cl)ccc1OCCCNCCO	0.9	5.1	14.3	13.8	98.2*
COc1ccccc1-c1nnc(Sc2nc([N+](=O)[O-])nn2C)o1	0.9	-16.3	-5.9	12.8	96.8*
Cc1nc(N(C)C)c2sc(=S)n(Cc3ccccc3)c2n1	0.9	-15.4	-4.2	7.1	0.8
CC(Oc1ccccc1)C(=O)NC1CCN(Cc2ccccc2)CC1 (centres undefined)	0.9	-4.3	-9.7	10.1	91.4*
COc1ccccc1CNC(=O)C(Cc1c[nH]c2ccccc12)NC(=O)OCc1ccccc1 (centres undefined)	0.7	-5.2	3.9	25.4	98.7*
Cc1ccc(NC(=O)c2cc(-c3ccccc3)nn2-c2ccccc2)cc1	0.8	65.5*	-0.9	21.3	16.5
Cc1ccc(S(=O)(=O)N2CCOCC2)cc1NC(=O)CNCC1CCCCC1	0.9	-2.1	3.9	6.8	74.0*
S=C(NCC1CCCO1)NC1CCCCC1 (centres undefined)	1	-9.3	17.9	4.4	-5.3
CC(C)(C)c1ccc(C(=O)Nc2cnccn2)cc1	0.8	21.1	-3.6	17.9	-2.3
Cc1ccc2nc3sc(C(=O)NCc4ccco4)c(N)c3cc2c1	0.6	10.6	9.2	37.6	-0.5
CCOc1ccc(CCNC(=O)Cn2cccc2C(=O)c2ccccc2C)cc1OCC	0.8	-2.2	-3.0	15.9	60.7*
COc1ccccc1C(=O)Nc1nnc(-c2ccc3c(c2)CCCC3)o1	1	60.0*	-1.8	2.0	-2.3
SMILES	Diaphorase act	WT yeast gro inh	G6PDH counter	Diaph inh CS	L major viab
Cc1ccc(C(=O)CSc2nc3cc(S(=O)(=O)N4CCOCC4)ccc3o2)cc1	0.7	-0.4	-2.4	31.0	-5.3
CC1(C)C(C=C(Cl)Cl)C1C(=O)N(Cc1cccc(Cl)c1)C1CCS(=O)(=O)C1 (centres undefined)	0.8	24.4	6.0	18.4	90.6*
NC(=O)c1ccccc1NC(=O)Nc1cccc(Cl)c1Cl	0.8	8.8	14.4	19.6	64.8*
COc1ccc(C(=O)O/N=C(/c2ccccc2)c2ccncc2)cc1	0.9	-7.3	17.7	12.6	0.9
Cc1ccc2nc(-c3ccccc3)c(CN3CCOCC3)n2c1	1	-6.3	0.0	3.6	48.5
COc1ccc(N2CCN(C(CNC(=O)c3ccco3)c3cccnc3)CC2)cc1 (centres undefined)	0.9	.	2.8	5.6	45.7
Cc1ccc(CNc2ccc3c(c2)OCO3)c(C)c1	0.7	12.0	8.3	29.3	99.2*
Cc1cccc(NC(=O)c2c(O)c3cccc4c3n(c2=O)CC4)c1	.	.	.	.	2.6

Bioassay records: PubChem BioAssay, several laboratories
